From ChEMBL document CHEMBL1800010, “Design, synthesis, and pharmacological activity of nonallergenic pyrazolone-type antipyretic analgesics” (J Med Chem, 2010)
Calls of active or inactive are those of the source.

Tests used:
Rattus norvegicus [1] = assay: Antinociceptive activity in rat assessed as suppression of carrageenan-induced nociception in right hind paw at 2 mg/kg, po measured after 1 hr; format: functional, organism-based; design: dose 2 mg/kg
Outline: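 Rat Randall-Selitto paw pressure test. Hyperalgesia induced by intraplantar injection of 0.1 mL carrageenin (10 mg/mL) into the right hindpaw. Drug given orally immediately after. Pressure applied at 16 g/s with a 250 g cutoff; threshold taken at squeaking/struggling. Baseline is the mean of the last four stable readings. Expressed as % of control threshold; mean ± SEM, n=4 rats.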

Rattus norvegicus [2] = assay: Drug excretion in rat urine assessed as norantipyrine formation at 100 mg/kg, po measured after 24 hrs by HPLC analysis; format: ADME, organism-based; design: dose 100 mg/kg, route oral; details: in vivo
Outline: (§1)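 Single oral dose of 100 mg/kg to rats, with urine collected for 24 h. 1 mL urine was incubated with β-glucuronidase/sulphatase and Na2S2O5 in 0.1 M acetate, pH 4.5, at 37 °C for 24 h. Phenacetin internal standard added, then chloroform/methanol 9:1 extraction. Analyzed by C18 HPLC (acetate pH 6.6/acetonitrile 85:15, 254 nm) against authentic standards. Mean ± SEM, n=4.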

Rattus norvegicus [3] = assay: Antipyretic activity against IL-1beta-induced hyperthermia in rat assessed as change in rectal temperature at 50 mg/kg, po measured after 2 hrs
Rattus norvegicus [4] = assay: Drug excretion in rat urine assessed as norantipyrine formation at 100 mg/kg, po measured after 24 hrs by HPLC analysis; details: in vivo, BLD = below limit of detection
Rattus norvegicus [5] = organism: Rattus norvegicus; assay: Antipyretic activity against IL-1beta-induced hyperthermia in rat assessed as change in rectal temperature measured after 2 hrs; format: functional, organism-based
Outline: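 Rats fitted with a guide cannula into the lateral ventricle. Fever induced by icv IL-1β (200 units/rat) in PBS pH 7.5. Compound given orally immediately after IL-1β at 10-100 mg/kg. Rectal temperature read by thermoelectric probe at 7 cm depth, after 3 days of adaptation, at 2 h intervals. ΔT_rec = T − T₀. Mean ± SEM, four rats.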

Cavia porcellus = organism: Cavia porcellus; assay: Antigenicity in guinea pig assessed as erythema in abdomen id measured after 24 hrs by skin reaction assay; details: in vivo, other
Liver microsomes [6] = assay: Metabolic stability in rat liver microsomes assessed as norantipyrine formation per mg of protein after 20 mins by HPLC analysis; format: ADME, Microsome
Outline: (§2)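 Rat liver microsomes prepared by 9000g then 105000g centrifugation in 1.15% KCl, protein by Lowry. Incubation: 2 μmol substrate, 10 μmol NADPH, Na2S2O5 and microsomes (2-2.5 mg protein) in 2 mL 0.1 M K/Na phosphate, pH 7.4, 37 °C, 20 min. Stopped with TCA. Metabolites measured by C18 HPLC at 254 nm against authentic standards.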

Rattus norvegicus [7] = assay: Antinociceptive activity in rat assessed as suppression of carrageenan-induced nociception in right hind paw at 100 mg/kg, po measured after 1 hr; format: functional, organism-based; design: dose 100 mg/kg
Outline: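 Randall–Selitto paw pressure test in rats. Hyperalgesia induced by intraplantar injection of 0.1 mL carrageenin (10 mg/mL) into the right hindpaw, with oral dosing immediately afterward. Pressure rose at 16 g/s to squeak or struggle, cutoff 250 g. Baseline was the mean of the last four stable of 6-8 readings. Results given as % of baseline threshold, mean ± SEM, n=4.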

Rattus norvegicus [8] = assay: Drug excretion in rat urine assessed as hydroxymethylpyrine formation at 100 mg/kg, po measured after 24 hrs by HPLC analysis; format: ADME, organism-based; design: dose 100 mg/kg, route oral; details: in vivo; outline: as §1
Rattus norvegicus [9] = assay: Antipyretic activity against IL-1beta-induced hyperthermia in rat assessed as change in rectal temperature at 100 mg/kg, po measured after 2 hrs
Liver microsomes [10] = assay: Metabolic stability in rat liver microsomes assessed as increase in […] products after 20 mins by HPLC analysis; format: ADME, Microsome; outline: as §2
[11] = Drug excretion in rat urine at 100 mg/kg, po measured after 24 hrs by HPLC analysis; format: ADME, organism-based; design: dose 100 mg/kg, route oral; details: read-out: Activity; outline: as §1
Liver microsomes [12] = assay: Metabolic stability in rat liver microsomes assessed as hydroxymethylpyrine formation per mg of protein after 20 mins by HPLC analysis; format: ADME, Microsome; outline: as §2
Liver microsomes [13] = assay: Metabolic stability in rat liver microsomes assessed as hydroxyantipyrine formation per mg of protein after 20 mins by HPLC analysis; format: ADME, Microsome; outline: as §2
Rattus norvegicus [14] = assay: Drug excretion in rat urine assessed as hydroxyantipyrine formation at 100 mg/kg, po measured after 24 hrs by HPLC analysis; format: ADME, organism-based; design: dose 100 mg/kg, route oral; details: in vivo; outline: as §1

Row | Compound | Activity (Rattus norvegicus [1]) | Activity (Rattus norvegicus [2]; BLD = below limit of detection) | Activity (Rattus norvegicus [3]) | Activity (Rattus norvegicus [4]) | Activity (Rattus norvegicus [5]) | Activity (Cavia porcellus) | Activity (Liver microsomes [6]) [nmol] | Activity (Rattus norvegicus [7]) | Activity (Rattus norvegicus [8]; BLD = below limit of detection) | Activity (Rattus norvegicus [9]) | Activity (Rattus norvegicus [2]) [%] | Stability (Liver microsomes [10]) | dose excreted at 24 h [11] [%] | Activity (Liver microsomes [12]) [nmol] | Activity (Liver microsomes [13]) [nmol] | Activity (Rattus norvegicus [8]) [%] | Activity (Rattus norvegicus [14]) [%]
1 | COc1ccc2c(c1)c(CC(=O)O)c(C)n2C(=O)c1ccc(Cl)cc1 | Active |  |  |  |  |  |  |  |  |  |  |  |  |  |  |  | 
2 | Cc1cc(=O)n(-c2ccccc2)n1-c1ccccc1 |  | BLD | Active | BLD | Dose-dependent effect | Non-toxic | < 0.1 | Active | BLD |  |  |  |  |  |  |  | 
3 | Cc1cc(=O)n(-c2ccccc2)n1C [ANTIPYRINE] |  |  |  |  |  | Toxic | 27 | Active |  | Active | 2 | Unstable | 2 | 40 | 40 | 2 | 2
4 | Cc1cc(=O)n(-c2ccccc2)n1CC(F)(F)F |  | BLD | Active | BLD | Dose-dependent effect | Non-toxic | < 0.1 | Active | BLD |  |  |  |  |  |  |  | 
5 | Cc1cc(=O)n(-c2ccccc2)n1C(C)(C)C |  | BLD | Active | BLD | Dose-dependent effect | Non-toxic | < 0.1 | Active | BLD |  |  |  |  |  |  |  | 
6 | Cc1cccc(Nc2ccccc2C(=O)O)c1C |  |  |  |  |  |  |  |  |  | Active |  |  |  |  |  |  | 
